This note sets out measurements from ChEMBL document CHEMBL4190313, “In vitro targeting of colon cancer cells using spiropyrazoline oxindoles” (Eur J Med Chem, 2017).

Series [1] deals with HCT-116. Kind of series: Antiproliferative activity against human HCT116 p53+/+ cells after 72 hrs by MTS assay. Format: functional, cell-based. As to conditions: HCT-116, 72 h. The essentials: (§1)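 Cells allowed to adhere 24 h (1x10⁴/well), then exposed to 0.5-50 μM compound from DMSO stocks (final DMSO ≤0.8% v/v) for 72 h. Viability by MTS bio-reduction to formazan, absorbance 490 nm. IC50 from log(inhibitor) vs response (variable slope) fit, at least three independent experiments; table values mean ± SD of three experiments in duplicate.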

Series [2] has as its system CCD-18Co. Kind of series: Cytotoxicity against human CCD-18Co cells at IC80 after 72 hrs by MTS assay relative to control. Format: cell-based.
For series [3], the system named is HCT-116. Description: Cell cycle arrest in human HCT116 p53+/+ cells assessed as accumulation at G2/M phase at IC50 after 48 hrs by propidium iodide staining-based flow cytometric analysis (reference value: 26.85%). Format: functional. (In general: Flow cytometry measures light scatter and fluorescence of single cells or particles in a stream.)
Series [4] has as its system HCT-116. Description: Cell cycle arrest in human HCT116 p53+/+ cells assessed as accumulation at G0/G1 phase at IC50 after 48 hrs by propidium iodide staining-based flow cytometric analysis (reference value: 50.48%). Format: functional.
Series [5] has as its target T1, Tumour suppressor p53/oncoprotein Mdm2 (Homo sapiens) (UniProt P04637+Q00987). Description: Inhibition of MDM2/p53 interaction in human HCT116 cells assessed as upregulation of p53 protein expression at IC50 after 72 hrs by Western blot analysis. It counts as cell-based. Background: Immunoblotting shows a protein as a band on a membrane.
Series [6] deals with E3 ubiquitin-protein ligase Mdm2 (Homo sapiens) (UniProt Q00987). Description: Inhibition of FAM-tagged p53-based fluorescent probe binding to human His-tagged MDM2 (1 to 118 residues) up to 400 uM after 30 mins by fluorescence polarization assay. In outline:
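Recombinant human His-tagged MDM2 (residues 1-118), final 10 nM, preincubated with 5-FAM-labelled p53-based peptidomimetic probe, final 1 nM (Kd 1.4 ± 0.3 nM). Buffer: 100 mM potassium phosphate pH 7.5, 100 μg/ml bovine γ-globulin, 0.02% sodium azide, 0.01% Triton X-100, final 4% DMSO. Incubated 30 min at room temperature with shaking; polarization read at ex 485/em 530 nm. Inhibition calculated against protein+probe and free-probe controls.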

The subject of series [7] is HCT-116. Description: Cell cycle arrest in human HCT116 p53+/+ cells assessed as accumulation at G0/G1 phase at IC50 after 24 hrs by propidium iodide staining-based flow cytometric analysis (reference value: 33.49%). It counts as functional.
For series [8], the system named is HCT-116. Description: Cytotoxicity against human HCT116 p53+/+ cells at 2 times IC50 after 72 hrs by LDH release assay relative to control. Format: functional. The essentials:
(§2)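 HCT-116 p53+/+ cells treated at IC50 or 2xIC50, or DMSO, for 72 h. Supernatant mixed with LDH assay substrate 10-30 min at room temperature in the dark; absorbance 490 nm, 620 nm reference. LDH release normalized to DMSO control; mean ± SEM of three independent experiments.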

The test system of series [9] is HCT-116. Description: Cell cycle arrest in human HCT116 p53+/+ cells assessed as accumulation at G2/M phase at IC50 after 24 hrs by propidium iodide staining-based flow cytometric analysis (reference value: 29.07%). It counts as functional.
Series [10] concerns the target T1, Tumour suppressor p53/oncoprotein Mdm2 (Homo sapiens). Kind of series: Inhibition of MDM2/p53 interaction in human HCT116 cells assessed as downregulation of MDM2 protein expression at IC50 after 72 hrs by Western blot analysis. It counts as cell-based.
Series [11] deals with HCT-116. Kind of series: Synergistic cytotoxicity against human HCT116 p53+/+ cells at IC10 to IC20 after 72 hrs in presence of 5-FU by MTS assay. It counts as functional, cell-based.
The test system of series [12] is HCT-116. Kind of series: Cell cycle arrest in human HCT116 p53+/+ cells assessed as accumulation at S phase at IC50 after 48 hrs by propidium iodide staining-based flow cytometric analysis (reference value: 22.67%). It counts as functional.
For series [13], the system named is HCT-116. Description: Cell cycle arrest in human HCT116 p53+/+ cells assessed as accumulation at S phase at IC50 after 24 hrs by propidium iodide staining-based flow cytometric analysis (reference value: 37.44%). Format: functional.
In series [14] the target is T1, Tumour suppressor p53/oncoprotein Mdm2 (Homo sapiens). Description: Inhibition of MDM2-V2/V1-p53 (unknown origin) interaction expressed in human HCT116 p53-/- cells at 20 uM after 20 hrs by biomolecular fluorescence complementation-based flow cytometric analysis. Format: cell-based. The essentials:
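HCT-116 p53-/- cells cotransfected with 1 µg each of V1-p53 and MDM2-V2 Venus BiFC plasmids by lipofection. Medium replaced 4-6 h later and compound added at 5, 10 or 20 μM, or DMSO, for a further 20 h. Cells detached with accutase; Venus fluorescence by flow cytometry, normalized to DMSO (100%). Mean ± SD of three independent experiments.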

Series [15] has as its system HCT-116. Description: Cytotoxicity against human HCT116 p53+/+ cells at IC50 after 72 hrs by LDH release assay. Format: functional, cell-based. The essentials: as §2
For orientation: LDH in the medium is a marker of cell lysis.

Series [16] relates to HCT-116. Kind of series: Synergistic cytotoxicity against human HCT116 p53+/+ cells at IC50 after 72 hrs in presence of 5-FU by MTS assay. It counts as functional, cell-based.
The subject of series [17] is HCT-116. Description: Antiproliferative activity against human HCT116 p53-/- cells after 72 hrs by MTS assay. Format: functional, cell-based. As to conditions: HCT-116, 72 h. In outline:
as §1

The test system of series [18] is CCD-18Co. Kind of series: Cytotoxicity against human CCD-18Co cells at IC50 after 72 hrs by MTS assay. Format: cell-based.
The subject of series [19] is HCT-116. Kind of series: Induction of apoptosis in human HCT116 p53+/+ cells assessed as early apoptotic cells at IC50 after 72 hrs by Annexin V-FITC/7-AAD staining-based flow cytometric analysis relative to control. Format: functional. The essentials:
(§3)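 HCT-116 p53+/+ cells (5x10⁴/well) exposed at IC50 or 2xIC50, or DMSO, for 72 h. Medium and Accutase-detached cells pooled, resuspended in PBS/2% FBS, stained with Annexin V/7-AAD reagent 20 min at room temperature in the dark. Flow cytometry, at least 5000 events per sample; mean ± SD of three independent experiments.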

Series [20] has as its system HCT-116. Description: Induction of apoptosis in human HCT116 p53+/+ cells assessed as increase in early apoptotic cells at 2 times IC50 after 72 hrs by Annexin V-FITC/7-AAD staining-based flow cytometric analysis. Format: functional, cell-based. The essentials: as §3

Activity calls are given as the source filed them. No cut-off for these calls is given here.

Broadly, the IC50 is the concentration needed to halve the response being measured. Low readings indicate inhibition by little substance, high ones a need for much substance.

T1 sequence (P04637 whole entry, looked up, the tested form may be a part): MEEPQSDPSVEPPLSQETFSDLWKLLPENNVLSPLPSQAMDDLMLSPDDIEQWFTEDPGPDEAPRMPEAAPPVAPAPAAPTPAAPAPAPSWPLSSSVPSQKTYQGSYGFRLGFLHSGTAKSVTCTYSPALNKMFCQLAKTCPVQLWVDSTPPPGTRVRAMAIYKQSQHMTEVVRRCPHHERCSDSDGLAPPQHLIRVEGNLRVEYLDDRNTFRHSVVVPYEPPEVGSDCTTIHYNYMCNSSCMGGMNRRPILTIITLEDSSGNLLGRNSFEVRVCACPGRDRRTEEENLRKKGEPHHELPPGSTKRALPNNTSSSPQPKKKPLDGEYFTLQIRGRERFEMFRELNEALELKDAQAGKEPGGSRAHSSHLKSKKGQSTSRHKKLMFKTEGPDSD
T1 sequence (Q00987 whole entry, looked up, the tested form may be a part): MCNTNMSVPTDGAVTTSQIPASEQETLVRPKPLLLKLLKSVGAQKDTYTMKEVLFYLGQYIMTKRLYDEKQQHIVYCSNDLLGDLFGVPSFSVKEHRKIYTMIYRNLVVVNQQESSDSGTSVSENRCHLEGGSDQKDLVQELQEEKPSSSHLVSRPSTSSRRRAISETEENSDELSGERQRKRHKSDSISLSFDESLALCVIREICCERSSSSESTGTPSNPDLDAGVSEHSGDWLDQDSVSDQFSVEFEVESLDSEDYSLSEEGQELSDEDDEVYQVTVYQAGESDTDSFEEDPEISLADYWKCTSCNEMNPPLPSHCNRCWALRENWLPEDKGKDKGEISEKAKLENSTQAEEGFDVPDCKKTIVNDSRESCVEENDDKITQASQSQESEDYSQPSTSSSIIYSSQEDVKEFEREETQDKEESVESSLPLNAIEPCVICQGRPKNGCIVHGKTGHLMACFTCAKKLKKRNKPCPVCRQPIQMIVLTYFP
Sequence of E3 ubiquitin-protein ligase Mdm2 (Homo sapiens) (Q00987 whole entry, looked up, the tested form may be a part): as above

In the case of `COc1ccc(C2=NN(c3ccccc3)[C@]3(C(=O)Nc4ccc(Cl)cc43)[C@H]2c2ccccc2)cc1`, in the series on HCT-116 [1], half-maximal inhibition (IC50) required 10.6 µM.

For the compound `CC(C)(C)C1=NN(c2ccccc2)[C@]2(C(=O)Nc3cc(Br)ccc32)[C@H]1c1ccccc1`, the IC50 in the series on HCT-116 [1] is over 20 µM.

As for `CC(C)(C)C1=NN(c2ccccc2)[C@]2(C(=O)Nc3cc(Cl)ccc32)[C@H]1c1cccc(Cl)c1`, 18.4 µM corresponded to half-maximal inhibition with HCT-116 [1] (IC50).

In the series with HCT-116 [1], `CC(C)(C)C1=NN(c2ccccc2Cl)[C@]2(C(=O)Nc3ccc(Cl)cc32)[C@H]1c1ccccc1` yielded an IC50 of over 20 µM.

With `COc1ccc(C2=NN(c3ccccc3)[C@]3(C(=O)Nc4cc(Br)ccc43)[C@H]2c2ccccc2)cc1`, half-maximal inhibition with HCT-116 [1] (IC50) required 12.8 µM.

As to `CC(C)(C)C1=NN(c2ccccc2)[C@]2(C(=O)Nc3ccc(Br)cc32)[C@H]1c1ccccc1`, in the series with HCT-116 [1], the IC50 is over 20 µM.

As to `CC(C)(C)C1=NN(c2ccccc2)[C@]2(C(=O)Nc3cc(Cl)ccc32)[C@H]1c1ccccc1`, the 50% inhibitory concentration (IC50) in the series with HCT-116 [1] is over 20 µM.

`O=C1Nc2cc(Cl)c(F)cc2[C@]12[C@@H](c1ccccc1)C(c1ccccc1)=NN2c1ccccc1`: the IC50 in the series on HCT-116 [1] came out at 12.4 µM.

As for `O=C1Nc2cc(Cl)ccc2[C@@]12ON=C(c1ccccc1)[C@@H]2c1ccccc1`, in the series on HCT-116 [1], the IC50 was 39.8 µM.

On to `O=C1Nc2ccc(Br)cc2[C@]12[C@@H](c1ccccc1)C(c1ccccc1)=NN2c1ccccc1`, for which the Activity is 20% in the series on CCD-18Co [2]; 15.17% in the series with HCT-116 [3]; 62% with HCT-116 [4]; 41.85% in the series with HCT-116 [7]; 19.55% with HCT-116 [9]; 15.38% in the series on HCT-116 [12]. In addition, the Activity was 38.59% in the series on HCT-116 [13], “Non-Toxic” with CCD-18Co [18] and 10% in the series with HCT-116 [19]. Further, the inhibition result in series [5], in [10] and in series [14] was “Active” in each case. Also, in series [6], the inhibition entry is “inactive”. The “fold change (FC)” value with HCT-116 [8] is on record as 1.5. Moreover, in the series on HCT-116 [11], the outcome was Active. Also, the IC50 stood at 13.1 µM in the series with HCT-116 [1] and 14.2 µM with HCT-116 [17]. The result in the series on HCT-116 [15] and with HCT-116 [16] was inactive.

`O=C1Nc2cc(Br)ccc2[C@@]12ON=C(c1ccccc1)[C@@H]2c1ccccc1` yielded an IC50 with HCT-116 [1] of 35 µM.

`CC(C)(C)C1=NN(c2ccccc2Cl)[C@]2(C(=O)Nc3c(Cl)cccc32)[C@H]1c1ccccc1` came in with an IC50 in the series with HCT-116 [1] of 17.3 µM.

For `O=C1Nc2cc(Br)ccc2[C@]12[C@@H](c1ccccc1)C(c1ccccc1)=NN2c1ccccc1`, the IC50 in the series on HCT-116 [1] worked out at 15.9 µM.

In the case of `O=C1Nc2c(Cl)cccc2[C@]12[C@@H](c1ccccc1)C(c1ccccc1)=NN2c1ccccc1`, in the series on HCT-116 [1], the IC50 stood at 16.6 µM.

As to `COc1ccc(C2=NN(c3ccccc3)[C@]3(C(=O)Nc4c(Cl)cccc43)[C@H]2c2ccccc2)cc1`, the IC50 with HCT-116 [1] stood at 15.6 µM.

`O=C1Nc2ccccc2[C@]12[C@@H](c1ccccc1)C(c1ccccc1)=NN2c1ccccc1` gave an IC50 in the series with HCT-116 [1] of over 20 µM.

With `O=C1Nc2c(Cl)cccc2[C@]12[C@@H](c1ccccc1)C(c1ccccc1)=NN2c1ccccc1Cl`, in the series on HCT-116 [1], the IC50 was over 20 µM.

In the series with HCT-116 [1], `O=C1Nc2cc(Cl)ccc2[C@]12[C@@H](c1ccccc1)C(c1ccccc1)=NN2c1ccccc1` came in with an IC50 of 16.7 µM.

The compound `CC(C)(C)C1=NN(c2ccccc2)[C@]2(C(=O)Nc3c(Cl)cccc32)[C@H]1c1ccccc1` had an IC50 in the series on HCT-116 [1] of 13.3 µM.

Consider `COc1ccc(C2=NN(c3ccccc3)[C@]3(C(=O)Nc4ccccc43)[C@H]2c2ccccc2)cc1`, for which the IC50 with HCT-116 [1] was determined as 11.7 µM.

In the case of `CC(C)(C)C1=NN(c2ccccc2)[C@]2(C(=O)Nc3ccccc32)[C@H]1c1ccccc1`, the IC50 in the series with HCT-116 [1] is over 20 µM.

In the series with HCT-116 [1], `CC(C)(C)C1=NN(c2ccccc2Cl)[C@]2(C(=O)Nc3ccccc32)[C@H]1c1ccccc1` came in with an IC50 of over 20 µM.

Take `COc1ccc(C2=NN(c3ccccc3)[C@]3(C(=O)Nc4cc(Cl)ccc43)[C@H]2c2cccc(Cl)c2)cc1`: the Activity in the series on CCD-18Co [2] is given as 20%; in the series with HCT-116 [3], 24.87%; in the series with HCT-116 [4], 54.78%; with HCT-116 [7], 50.22%; with HCT-116 [9] it was 11.33%; in the series with HCT-116 [12] it was 20.35%. The Activity with HCT-116 [13] is 38.45%; in the series with CCD-18Co [18], “Non-Toxic”; in the series on HCT-116 [19], 10%. Also, the inhibition entry in [5], in series [10] and in [14] was “Active” in each case. The “fold change (FC)” value in the series with HCT-116 [8] was found to be 1.5. The IC50 was 10.9 µM in the series on HCT-116 [1] and 11.6 µM in the series on HCT-116 [17]. In addition, in the series on HCT-116 [15], the result was inactive. Besides, the result with HCT-116 [20] was Active.

Take `COc1ccc(C2=NO[C@]3(C(=O)Nc4cc(Br)ccc43)[C@H]2c2ccccc2)cc1`: the IC50 with HCT-116 [1] turned out to be 33.4 µM.

In the series with HCT-116 [1], `O=C1Nc2ccc(Cl)cc2[C@]12[C@@H](c1ccccc1)C(c1ccccc1)=NN2c1ccccc1` yielded an IC50 of 11 µM.

For the compound `CC(C)(C)C1=NN(c2ccccc2)[C@]2(C(=O)Nc3ccc(Cl)cc32)[C@H]1c1ccccc1`, it took 17 µM to reach half-maximal inhibition in the series with HCT-116 [1] (IC50).
